The values that follow come from ChEMBL document CHEMBL1140733, “Comprehensive study of sansalvamide A derivatives and their structure-activity relationships against drug-resistant colon cancer cell lines” (J Med Chem, 2008).

Peptide text beside a SMILES is read from it. * marks the point of attachment. Cbz = O=C(OCc1ccccc1)*

Test [1] has as its system HCT-15. Kind of test: Cytotoxicity against multidrug-resistant human HCT15 cells at 1 uM by thymidine incorporation assay. In kind it is functional. In short, it runs like this: (§1)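 HCT-116 cells were grown in IMDM and HCT-15 in RPMI 1640, each with L-glutamine, 10% FBS and penicillin-streptomycin, at 3000 cells/well. Compound was applied at 1 µM in 1% DMSO for 72 h total, with 3H-thymidine added for the final 16 h. Percent growth inhibition versus DMSO controls was scintillation-counted, averaging three wells in each of three assays.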

Test [2] deals with HCT-116. Kind of test: Cytotoxicity against multidrug-resistant human HCT116 cells by thymidine incorporation assay. The test is classed as functional, cell-based. An outline of the steps:
(§2)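 Cells (3000/well) were plated in IMDM (HCT-116), RPMI 1640 (HCT-15) or MEM (WS-1), each with L-glutamine, 10% FBS and 0.1% penicillin-streptomycin. Compounds in DMSO (1% in all wells) were added after about 6 h and left for 72 h, with 3H-thymidine pulsed for the last 16 h. Uptake was scintillation-counted against DMSO controls. IC50 came from four-concentration curves, three experiments in quadruplicate.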

In test [3] the test system is HCT-15. Kind of test: Cytotoxicity against multidrug-resistant human HCT15 cells by thymidine incorporation assay. The test is classed as functional, cell-based. In short, it runs like this:
as §2

In test [4] the test system is HCT-116. Kind of test: Cytotoxicity against multidrug-resistant human HCT116 cells at 1 uM by thymidine incorporation assay. In kind it is functional. In short, it runs like this:
as §1

On to `CC(C)C[C@@H]1NC(=O)[C@H](Cc2ccccc2)NC(=O)[C@H](CC(C)C)N(C)C(=O)[C@H](C(C)C)NC(=O)[C@H](CC(C)C)NC1=O` (HELM PEPTIDE1{F.L.L.V.[meL]}$PEPTIDE1,PEPTIDE1,1:R1-5:R2$$$V2.0), for which the inhibition at 1 µM in test [1] is 3%; in test [4], 20%. In addition, the IC50 in test [2] and in test [3] was more than 50 µM throughout.
As to `CC(C)C[C@@H]1NC(=O)[C@H](CC(C)C)NC(=O)[C@@H](Cc2ccccc2)NC(=O)[C@H](CC(C)C)NC(=O)[C@H](C(C)C)NC1=O` (HELM PEPTIDE1{L.L.V.L.[dF]}$PEPTIDE1,PEPTIDE1,1:R1-5:R2$$$V2.0), the inhibition at 1 µM worked out at 26% in test [1] and 30% in test [4]. Besides, the IC50 in test [2] and in test [3] was more than 50 µM throughout.
Consider `CC(C)[C@@H]1NC(=O)[C@H](Cc2ccccc2)NC(=O)[C@H](C(C)C)NC(=O)[C@@H](C(C)C)NC(=O)[C@H](C(C)C)NC1=O` (HELM PEPTIDE1{F.V.V.[dV].V}$PEPTIDE1,PEPTIDE1,1:R1-5:R2$$$V2.0), for which the inhibition at 1 µM in test [1] was found to be 1%; in test [4], 19%.
As to `CC[C@H]1NC(=O)[C@H](CC(C)C)NC(=O)[C@H](CC(C)C)NC(=O)[C@H](Cc2ccccc2)NC(=O)[C@H](CC(C)C)NC1=O` (HELM PEPTIDE1{F.L.L.[CC[C@@H](N[*:1])C(=O)[*:2]].L}$PEPTIDE1,PEPTIDE1,1:R1-5:R2$$$V2.0), the results for the inhibition at 1 µM in test [1] and in test [4] were 20% and 17%, respectively.
For the compound `CC(C)C[C@@H]1NC(=O)[C@@H](Cc2ccccc2)NC(=O)[C@@H](CC(C)C)NC(=O)[C@@H](C(C)C)NC(=O)[C@H](CCCCN)NC1=O` (HELM PEPTIDE1{K.[dV].[dL].[dF].L}$PEPTIDE1,PEPTIDE1,1:R1-5:R2$$$V2.0), the inhibition at 1 µM amounted to 17% in test [1] and 2% in test [4].
As for `CC(C)C[C@@H]1NC(=O)[C@H](Cc2ccccc2)NC(=O)[C@H](CC(C)C)NC(=O)[C@H](C(C)C)NC(=O)[C@@H](CC(C)C)NC1=O` (HELM PEPTIDE1{F.L.[dL].V.L}$PEPTIDE1,PEPTIDE1,1:R1-5:R2$$$V2.0), the inhibition at 1 µM in test [1] was 15%; in test [4], 0%.
On to `CC(C)C[C@@H]1C(=O)N[C@H](Cc2ccccc2)C(=O)N[C@H](CC(C)C)C(=O)N[C@H](CC(C)C)C(=O)N[C@H](C(C)C)C(=O)N1C` (HELM PEPTIDE1{[dF].[dL].[dL].[dV].[CC(C)C[C@H](C(=O)[*:2])N(C)[*:1]]}$PEPTIDE1,PEPTIDE1,1:R1-5:R2$$$V2.0), for which the inhibition at 1 µM in test [1] turned out to be 4%; in test [4] it was 1%.
For `CC(C)C[C@@H]1NC(=O)[C@H](Cc2ccccc2)NC(=O)[C@H](CC(C)C)N(C)C(=O)[C@H](C(C)C)N(C)C(=O)[C@H](CC(C)C)NC1=O` (HELM PEPTIDE1{F.L.L.[meV].[meL]}$PEPTIDE1,PEPTIDE1,1:R1-5:R2$$$V2.0), the inhibition at 1 µM in test [1] stood at 0%; in test [4], 10%.
`CC(C)[C@@H]1NC(=O)[C@H](Cc2ccccc2)NC(=O)[C@@H](CO)NC(=O)[C@H](C(C)C)NC(=O)[C@H](C(C)C)NC1=O` (HELM PEPTIDE1{F.V.V.V.[dS]}$PEPTIDE1,PEPTIDE1,1:R1-5:R2$$$V2.0): the results for the inhibition at 1 µM in test [1] and in test [4] were 18% and 0%, respectively.
Consider `CC(C)C[C@@H]1NC(=O)[C@H](CC(C)C)N(C)C(=O)[C@H](Cc2ccccc2)NC(=O)[C@H](CC(C)C)N(C)C(=O)[C@H](C(C)C)NC1=O` (HELM PEPTIDE1{F.[meL].L.V.[meL]}$PEPTIDE1,PEPTIDE1,1:R1-5:R2$$$V2.0), for which the values for the inhibition at 1 µM in test [1] and in test [4] were 0% and 20%, respectively.
On the same counts, the results for `CC(C)C[C@@H]1NC(=O)[C@H](Cc2ccccc2)NC(=O)[C@@H](Cc2ccccc2)N(C)C(=O)[C@H](C(C)C)NC(=O)[C@H](CCCCN)NC1=O` (HELM PEPTIDE1{F.L.K.V.[CN([C@H](Cc1ccccc1)C(=O)[*:2])[*:1]]}$PEPTIDE1,PEPTIDE1,1:R1-5:R2$$$V2.0) are 26% and 30%.
As to `CC(C)C[C@@H]1NC(=O)CN(C)C(=O)[C@H](Cc2ccccc2)NC(=O)[C@H](C(C)C)NC(=O)[C@@H](C(C)C)NC1=O` (HELM PEPTIDE1{F.[Sar].L.[dV].V}$PEPTIDE1,PEPTIDE1,1:R1-5:R2$$$V2.0), the inhibition at 1 µM in test [1] was 18%; in test [4] it was 20%.
On to `CC(C)C[C@@H]1NC(=O)[C@@H](CC(C)C)NC(=O)[C@H](Cc2ccccc2)NC(=O)[C@H](CC(C)C)NC(=O)[C@@H](C(C)C)NC1=O` (HELM PEPTIDE1{F.[dL].L.[dV].L}$PEPTIDE1,PEPTIDE1,1:R1-5:R2$$$V2.0), for which the inhibition at 1 µM amounted to 20% in test [1] and 16% in test [4].
Consider `CC(C)C[C@@H]1NC(=O)[C@H](CC(C)C)NC(=O)[C@@H]2Cc3ccccc3CN2C(=O)[C@H](CC(C)C)NC(=O)[C@H](C(C)C)NC1=O` (HELM PEPTIDE1{L.L.V.L.[Tic]}$PEPTIDE1,PEPTIDE1,1:R1-5:R2$$$V2.0), for which the values for the inhibition at 1 µM in test [1] and in test [4] were 27% and 3%, respectively.
Consider `CC(C)C[C@@H]1NC(=O)[C@H](Cc2ccccc2)NC(=O)[C@@H](CO)NC(=O)[C@H](C(C)C)NC(=O)[C@H](CC(C)C)NC1=O` (HELM PEPTIDE1{F.L.L.V.[dS]}$PEPTIDE1,PEPTIDE1,1:R1-5:R2$$$V2.0), for which the values for the inhibition at 1 µM in test [1] and in test [4] were 3% and 37%, respectively.
On the same counts, the results for `CC(C)C[C@@H]1NC(=O)[C@H](Cc2ccccc2)NC(=O)[C@@H](CC(C)C)NC(=O)[C@@H](C(C)C)NC(=O)[C@H](CC(C)C)NC1=O` (HELM PEPTIDE1{F.L.L.[dV].[dL]}$PEPTIDE1,PEPTIDE1,1:R1-5:R2$$$V2.0) are 17% and 34%.
For `CC(C)C[C@@H]1NC(=O)[C@H](C(C)C)NC(=O)[C@H](CC(C)C)N(C)C(=O)[C@@H](CC(C)C)NC(=O)[C@H](Cc2ccccc2)NC1=O` (HELM PEPTIDE1{F.[dL].[meL].V.L}$PEPTIDE1,PEPTIDE1,1:R1-5:R2$$$V2.0), the figures for the inhibition at 1 µM in test [1] and in test [4] were 30% and 23%, respectively.
Regarding `CC(C)C[C@H]1NC(=O)[C@@H](Cc2ccccc2)NC(=O)[C@@H](CC(C)C)NC(=O)[C@@H](C(C)C)NC(=O)[C@@H](CC(C)C)NC1=O` (HELM PEPTIDE1{[dF].[dL].[dL].[dV].[dL]}$PEPTIDE1,PEPTIDE1,1:R1-5:R2$$$V2.0), the inhibition at 1 µM in test [1] turned out to be 15%; in test [4], 27%.
With `CC(C)C[C@@H]1NC(=O)[C@H](Cc2ccccc2)NC(=O)[C@H](CC(C)C)NC(=O)[C@H](C(C)C)NC(=O)[C@H](CCCCN)NC1=O` (HELM PEPTIDE1{F.L.K.V.L}$PEPTIDE1,PEPTIDE1,1:R1-5:R2$$$V2.0), the inhibition at 1 µM in test [1] was 15%; in test [4], 23%.
On to `CC(C)C[C@@H]1NC(=O)[C@H](C(C)C)NC(=O)[C@@H](CC(C)C)NC(=O)[C@@H](CC(C)C)NC(=O)[C@H](Cc2ccccc2)NC1=O` (HELM PEPTIDE1{F.[dL].[dL].V.L}$PEPTIDE1,PEPTIDE1,1:R1-5:R2$$$V2.0), for which the results for the inhibition at 1 µM in test [1] and in test [4] were 40% and 28%, respectively.
In the case of `CC(C)C[C@@H]1NC(=O)[C@H](Cc2ccccc2)NC(=O)[C@H](CC(C)C)NC(=O)[C@H](C(C)C)NC(=O)[C@H](CCCCNC(=O)OCc2ccccc2)NC1=O` (cyclo(FLK(Cbz)VL)), the results for the inhibition at 1 µM in test [1] and in test [4] were 41% and 46%, respectively.
